ChEMBL document CHEMBL4396883, “Discovery of CDK5 Inhibitors through Structure-Guided Approach” (ACS Med Chem Lett, 2019)
pIC50, pKi: −log10 of the molar value. The source made the active and inactive calls. The rule behind the calls is not given here.

Key:
[1] = molecular target: CDK2/Cyclin A2 (Homo sapiens) (UniProt P24941+P20248); experiment: Inhibition of recombinant full length N-terminal GST tagged human CDK2/CyclinA expressed in baculovirus infected sf9 cells using histone H1 as substrate at 10 uM measured after 30 mins in presence of ATP by ADP-Glo kinase assay relative to control
[2] = molecular target: T1, Cyclin-dependent kinase 5/CDK5 activator 1 (Homo sapiens, UniProt Q00535+Q15078); experiment: Inhibition of recombinant full length N-terminal GST tagged human CDK5/p25 expressed in baculovirus infected sf9 cells using histone H1 as substrate at 10 uM measured after 60 mins in presence of ATP by ADP-Glo kinase assay relative to control
Target sequence in this assay (Q00535 whole entry): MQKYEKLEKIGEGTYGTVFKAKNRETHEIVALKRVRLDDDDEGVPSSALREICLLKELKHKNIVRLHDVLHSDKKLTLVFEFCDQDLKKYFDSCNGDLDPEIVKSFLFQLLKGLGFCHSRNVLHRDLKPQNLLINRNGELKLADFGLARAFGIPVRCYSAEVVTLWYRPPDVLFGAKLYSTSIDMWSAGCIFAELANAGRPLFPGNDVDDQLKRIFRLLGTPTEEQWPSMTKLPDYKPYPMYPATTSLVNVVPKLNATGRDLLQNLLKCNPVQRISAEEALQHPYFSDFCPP
Target sequence in this assay (Q15078 99-307 partner limits assumed): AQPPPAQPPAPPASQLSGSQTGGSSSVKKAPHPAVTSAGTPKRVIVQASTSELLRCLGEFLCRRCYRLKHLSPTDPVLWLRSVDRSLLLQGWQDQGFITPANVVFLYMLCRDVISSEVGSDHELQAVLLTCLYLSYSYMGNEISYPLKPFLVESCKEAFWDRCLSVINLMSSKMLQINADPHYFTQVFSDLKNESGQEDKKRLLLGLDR

[3] = molecular target: Cyclin-dependent kinase 5/CDK5 activator 1 (Homo sapiens, UniProt Q00535); experiment: (§1) Inhibition of recombinant full length N-terminal GST tagged human CDK5/p25 expressed in baculovirus infected sf9 cells using histone H1 as substrate measured after 60 mins in presence of ATP by ADP-Glo kinase assay; type: cell-based
Chain of Cyclin-dependent kinase 5/CDK5 activator 1 (Homo sapiens, UniProt Q00535) (Q00535 whole entry): as the sequence (Q00535 whole entry) above
Chain of Cyclin-dependent kinase 5/CDK5 activator 1 (Homo sapiens, UniProt Q00535) (Q15078 whole entry, further chain): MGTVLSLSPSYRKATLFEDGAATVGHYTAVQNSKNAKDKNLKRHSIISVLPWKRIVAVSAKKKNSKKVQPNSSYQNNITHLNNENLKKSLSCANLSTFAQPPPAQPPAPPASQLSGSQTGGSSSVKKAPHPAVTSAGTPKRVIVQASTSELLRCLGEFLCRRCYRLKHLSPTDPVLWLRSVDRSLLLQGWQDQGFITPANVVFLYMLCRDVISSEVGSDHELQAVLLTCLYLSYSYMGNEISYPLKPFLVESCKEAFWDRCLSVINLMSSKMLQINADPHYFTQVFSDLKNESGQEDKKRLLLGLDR

MOLM-13 = experiment: Antiproliferative activity against human MOLM13 cells assessed as growth inhibition measured after 72 hrs by resazurin assay; type: functional; conditions: MOLM-13, 72 h
Outline: (§2)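 Leukemia cells exposed to compound for 72 h; viability read by resazurin reduction. GI50 (concentration giving 50% inhibition of proliferation) reported as mean ± SD of three independent experiments.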

MV4-11 = experiment: Antiproliferative activity against human MV4-11 cells assessed as growth inhibition measured after 72 hrs by resazurin assay; type: functional; conditions: MV4-11, 72 h; outline: as §2
[4] = molecular target: T1, Cyclin-dependent kinase 5/CDK5 activator 1; experiment: as §1; type: cell-based; conditions: sf9
Target sequence in this assay (Q00535 whole entry): as the sequence (Q00535 whole entry) above
Target sequence in this assay (Q15078 whole entry): as the sequence (Q15078 whole entry, further chain) above

CDK2/Cyclin A2 = CDK2/Cyclin A2 (Homo sapiens, UniProt P24941); experiment: Inhibition of recombinant full length N-terminal GST tagged human CDK2/CyclinA expressed in baculovirus infected sf9 cells using histone H1 as substrate measured after 30 mins in presence of ATP by ADP-Glo kinase assay
Outline: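 CDK2/cyclin A kinase inhibition; Ki values from the average of at least two experiments.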

[5] = molecular target: Cyclin-dependent kinase 1/cyclin B1 (Homo sapiens, UniProt P06493); experiment: Inhibition of CDK1/CyclinB1 (unknown origin) using histone H1 (GGGPATPKKAKKL) as substrate incubated for 80 mins in presence of ATP by ADP-Glo kinase assay; type: protein-complex assay
[6] = molecular target: Cyclin-dependent kinase 4/cyclin D1 (Homo sapiens, UniProt P11802); experiment: Inhibition of human recombinant N-terminal GST-tagged CDK4 (S4-E303 residues)/Cyclin D1 (Q4-I295 residues) expressed in sf9 cells using RB-CTF as substrate incubated for 90 mins in presence of ATP by ADP-Glo kinase assay
Chain of Cyclin-dependent kinase 4/cyclin D1 (P11802 whole entry, the tested form may be a part): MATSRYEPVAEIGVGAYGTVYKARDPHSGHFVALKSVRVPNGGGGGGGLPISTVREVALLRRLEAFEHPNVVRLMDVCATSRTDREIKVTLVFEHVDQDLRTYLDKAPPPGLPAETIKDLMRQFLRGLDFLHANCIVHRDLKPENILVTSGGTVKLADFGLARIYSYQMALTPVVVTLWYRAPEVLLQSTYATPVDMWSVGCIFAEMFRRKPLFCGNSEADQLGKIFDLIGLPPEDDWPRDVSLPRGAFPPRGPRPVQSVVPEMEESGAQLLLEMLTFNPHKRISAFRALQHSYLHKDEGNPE
Chain of Cyclin-dependent kinase 4/cyclin D1 (P24385 whole entry, further chain, the tested form may be a part): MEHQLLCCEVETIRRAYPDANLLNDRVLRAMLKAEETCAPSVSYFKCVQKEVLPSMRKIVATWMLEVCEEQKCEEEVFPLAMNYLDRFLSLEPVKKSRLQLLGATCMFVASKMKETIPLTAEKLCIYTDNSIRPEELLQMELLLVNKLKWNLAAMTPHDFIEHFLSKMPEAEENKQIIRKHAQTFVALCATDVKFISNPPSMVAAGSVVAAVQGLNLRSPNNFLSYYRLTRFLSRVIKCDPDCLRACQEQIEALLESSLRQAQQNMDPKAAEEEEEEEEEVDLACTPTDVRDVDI

CDK6/cyclin D3 = CDK6/cyclin D3 (Homo sapiens, UniProt Q00534); experiment: Inhibition of human recombinant N-terminal GST-tagged CDK6 (M1-A326 residues) and His6 tagged Cyclin D3 (M1-L292 residues) expressed in sf9 cells using histone H1 (GGGPATPKKAKKL) as substrate incubated for 60 mins in presence of ATP by ADP-Glo kinase assay
Chain of CDK6/cyclin D3 (P30281 whole entry, the tested form may be a part): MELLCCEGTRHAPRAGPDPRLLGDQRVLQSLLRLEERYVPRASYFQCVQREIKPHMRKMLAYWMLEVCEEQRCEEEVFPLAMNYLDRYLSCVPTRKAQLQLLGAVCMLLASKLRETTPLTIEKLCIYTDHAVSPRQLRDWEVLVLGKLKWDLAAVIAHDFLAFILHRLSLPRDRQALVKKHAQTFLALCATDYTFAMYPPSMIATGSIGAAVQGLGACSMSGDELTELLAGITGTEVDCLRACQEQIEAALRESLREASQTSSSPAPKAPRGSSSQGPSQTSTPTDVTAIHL
Chain of CDK6/cyclin D3 (Q00534 whole entry, the tested form may be a part): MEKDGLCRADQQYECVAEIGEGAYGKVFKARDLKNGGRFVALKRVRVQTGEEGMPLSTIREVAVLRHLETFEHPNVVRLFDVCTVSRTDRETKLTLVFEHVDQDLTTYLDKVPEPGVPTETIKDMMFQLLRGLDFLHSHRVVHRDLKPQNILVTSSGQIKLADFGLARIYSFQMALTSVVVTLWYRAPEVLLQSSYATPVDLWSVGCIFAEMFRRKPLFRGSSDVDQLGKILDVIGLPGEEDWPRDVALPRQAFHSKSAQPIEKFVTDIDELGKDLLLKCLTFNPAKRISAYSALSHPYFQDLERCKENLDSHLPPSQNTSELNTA

CDK9/cyclin T1 = CDK9/cyclin T1 (Homo sapiens, UniProt P50750); experiment: Inhibition of human recombinant full length N-terminal GST His6 fused CDK9 (M1 to F372 residues/ N-terminal His6 tagged Cyclin T1 (M1 to K726 residues) expressed in sf9 cells using RBER-IRStide as substrate incubated for 90 mins in presence of ATP by ADP-Glo kinase assay
Chain of CDK9/cyclin T1 (O60563 whole entry, the tested form may be a part): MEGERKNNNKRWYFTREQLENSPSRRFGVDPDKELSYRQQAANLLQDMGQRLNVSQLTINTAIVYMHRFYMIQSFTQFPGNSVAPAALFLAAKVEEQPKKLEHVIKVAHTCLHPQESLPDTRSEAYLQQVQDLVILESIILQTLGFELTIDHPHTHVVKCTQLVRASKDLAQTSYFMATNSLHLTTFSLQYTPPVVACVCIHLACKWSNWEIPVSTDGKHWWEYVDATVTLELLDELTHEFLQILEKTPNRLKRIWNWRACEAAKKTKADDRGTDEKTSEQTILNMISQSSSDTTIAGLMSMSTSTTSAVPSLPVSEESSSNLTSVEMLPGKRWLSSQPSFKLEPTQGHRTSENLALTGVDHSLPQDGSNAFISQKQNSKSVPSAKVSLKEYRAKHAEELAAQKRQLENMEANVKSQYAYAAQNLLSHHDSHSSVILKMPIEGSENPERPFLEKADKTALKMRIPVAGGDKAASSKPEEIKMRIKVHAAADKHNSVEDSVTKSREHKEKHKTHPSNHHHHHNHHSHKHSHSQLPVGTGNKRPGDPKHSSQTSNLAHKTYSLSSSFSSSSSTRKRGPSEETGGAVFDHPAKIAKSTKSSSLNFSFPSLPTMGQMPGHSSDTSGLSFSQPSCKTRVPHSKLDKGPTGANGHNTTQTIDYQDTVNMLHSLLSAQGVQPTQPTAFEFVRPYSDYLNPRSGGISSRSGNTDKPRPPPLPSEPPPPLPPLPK
Chain of CDK9/cyclin T1 (P50750 whole entry, the tested form may be a part): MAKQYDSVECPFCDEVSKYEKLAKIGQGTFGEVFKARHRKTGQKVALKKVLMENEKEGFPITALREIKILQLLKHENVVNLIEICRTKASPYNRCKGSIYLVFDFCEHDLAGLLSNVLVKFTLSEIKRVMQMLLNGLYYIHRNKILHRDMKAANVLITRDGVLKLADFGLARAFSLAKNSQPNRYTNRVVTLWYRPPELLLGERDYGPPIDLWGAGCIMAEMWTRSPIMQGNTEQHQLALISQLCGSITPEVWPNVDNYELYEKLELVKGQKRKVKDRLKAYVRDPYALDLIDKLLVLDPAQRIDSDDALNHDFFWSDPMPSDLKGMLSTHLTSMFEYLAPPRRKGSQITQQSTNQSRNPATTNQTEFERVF

[7] = molecular target: Cyclin-dependent kinase 2/cyclin E1 (Homo sapiens, UniProt P24941); experiment: Inhibition of CDK2/Cyclin E (unknown origin) incubated for 30 to 120 mins in presence of ATP by ADP-Glo kinase assay; type: protein-complex assay
CDK7/Cyclin H/MNAT1 = CDK7/Cyclin H/MNAT1 (Homo sapiens, UniProt P50613); experiment: Inhibition of CDK7/cyclinH/MAT1 (unknown origin) using RBER-IRStide as substrate incubated for 120 mins in presence of ATP by ADP-Glo kinase assay; type: protein-complex assay
Chain of CDK7/Cyclin H/MNAT1 (P51946 whole entry): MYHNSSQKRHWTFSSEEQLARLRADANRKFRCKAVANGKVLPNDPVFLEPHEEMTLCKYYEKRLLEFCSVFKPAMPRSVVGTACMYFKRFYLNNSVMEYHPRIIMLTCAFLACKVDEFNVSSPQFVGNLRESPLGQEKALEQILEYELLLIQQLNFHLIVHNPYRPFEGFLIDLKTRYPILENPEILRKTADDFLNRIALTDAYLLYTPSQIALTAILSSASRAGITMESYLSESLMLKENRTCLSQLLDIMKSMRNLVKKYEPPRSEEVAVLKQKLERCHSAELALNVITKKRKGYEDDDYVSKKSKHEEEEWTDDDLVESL
Chain of CDK7/Cyclin H/MNAT1 (P50613 whole entry): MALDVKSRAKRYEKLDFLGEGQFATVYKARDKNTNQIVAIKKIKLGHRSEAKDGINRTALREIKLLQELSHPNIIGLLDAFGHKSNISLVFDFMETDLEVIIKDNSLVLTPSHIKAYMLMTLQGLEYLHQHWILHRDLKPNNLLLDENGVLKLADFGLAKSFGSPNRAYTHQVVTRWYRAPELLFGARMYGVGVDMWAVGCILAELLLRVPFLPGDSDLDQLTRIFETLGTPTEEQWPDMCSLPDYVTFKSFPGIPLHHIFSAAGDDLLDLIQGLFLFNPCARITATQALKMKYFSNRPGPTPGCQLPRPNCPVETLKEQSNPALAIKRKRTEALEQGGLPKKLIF
Chain of CDK7/Cyclin H/MNAT1 (P51948 whole entry, further chain): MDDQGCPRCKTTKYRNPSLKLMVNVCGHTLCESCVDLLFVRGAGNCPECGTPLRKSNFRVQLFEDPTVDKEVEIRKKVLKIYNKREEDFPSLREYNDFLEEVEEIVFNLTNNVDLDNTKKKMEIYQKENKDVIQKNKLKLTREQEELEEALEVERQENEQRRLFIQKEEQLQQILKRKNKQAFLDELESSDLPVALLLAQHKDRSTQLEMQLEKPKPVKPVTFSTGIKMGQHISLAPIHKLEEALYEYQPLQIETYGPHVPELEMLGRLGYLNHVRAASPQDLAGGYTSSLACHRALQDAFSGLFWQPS

| Structure (SMILES) | inhibition [1] | inhibition [2] [%] | pKi [3] | GI50 (MV4-11) [µM] | also measured |
| --- | --- | --- | --- | --- | --- |
| Cc1c(Nc2ncc3c(n2)CCCC3)cccc1NS(C)(=O)=O |  | 63 |  |  |  |
| O=C(Nc1cccc(CN2CCCC2)c1)c1n[nH]c2ccccc12 |  |  | 5.69 | 8.62 | GI50 (MOLM-13): 3.83 µM |
| CC1(C)CC(=O)c2cnc(NC(=O)c3ccc(F)cc3)nc2C1 |  |  |  |  | Ki [4]: Not Active |
| COc1ccc(Nc2ncc3c(n2)CCC3)cc1 |  |  | 5.76 | 0.84 | GI50 (MOLM-13): 1.1 µM |
| COc1ccccc1Nc1ncc2c(n1)CCCC2 | 2% | 22 |  |  |  |
| COc1ccc(Nc2ncc3c(n2)CCCC3)c(OC)c1F | 7% | 21 |  |  |  |
| COc1cc(Cl)ccc1Nc1ncc2c(n1)CCCC2 | inactive | 45 |  |  |  |
| CCOc1ccccc1Nc1ncc2c(n1)CCCC2 | 2% | 4 |  |  |  |

Now from value to compound, other results behind:

| inhibition [1] | inhibition [2] [%] | pKi [3] | GI50 (MV4-11) [µM] | Structure (SMILES) | also measured |
| --- | --- | --- | --- | --- | --- |
| 7% | 6 |  |  | FC(F)(F)c1ccc(Nc2ncc3c(n2)CCCC3)cc1 |  |
| 3% | 1 |  |  | COc1ccc(Nc2ncc3c(n2)CCCC3)cc1 |  |
| 87% | 83 | 5.90 | 3.5 | O=[N+]([O-])c1cccc(Nc2ncc3c(n2)CCCC3)c1 | pKi (CDK2/Cyclin A2): 5.96; pKi [5]: < 5.30; pKi [6]: < 5.30; pKi (CDK6/cyclin D3): < 5.30; pKi (CDK9/cyclin T1): < 5.30; pKi [7]: < 5.30; pKi (CDK7/Cyclin H/MNAT1): < 5.30 |
| 39% | 78 | 5.91 | 2.6 | CCc1cccc(Nc2ncc3c(n2)CCCC3)c1 | pKi (CDK2/Cyclin A2): < 5.30; pKi [5]: < 5.30; pKi [6]: < 5.30; pKi (CDK6/cyclin D3): < 5.30; pKi (CDK9/cyclin T1): < 5.30; pKi [7]: < 5.30; pKi (CDK7/Cyclin H/MNAT1): < 5.30 |
| 8% | 10 |  |  | FC(F)(F)c1ccccc1Nc1ncc2c(n1)CCCC2 |  |
| 7% | 5 |  |  | FC(F)(F)c1cccc(Nc2ncc3c(n2)CCCC3)c1 |  |
| inactive | 9 |  |  | FC(F)(F)Oc1ccccc1Nc1ncc2c(n1)CCCC2 |  |
| 58% | 77 | 5.84 | 6 | Cc1ccc(Nc2ncc3c(n2)CCCC3)cc1 | pKi (CDK2/Cyclin A2): 5.34; pKi [5]: < 5.30; pKi [6]: < 5.30; pKi (CDK6/cyclin D3): < 5.30; pKi (CDK9/cyclin T1): < 5.30; pKi [7]: < 5.30; pKi (CDK7/Cyclin H/MNAT1): < 5.30 |
| 93% | 85 | 6.00 | 2.28 | COc1cccc(Nc2ncc3c(n2)CCCC3)c1 | pKi (CDK2/Cyclin A2): 5.95; pKi [5]: < 5.30; pKi [6]: < 5.30; pKi (CDK6/cyclin D3): < 5.30; pKi (CDK9/cyclin T1): < 5.30; pKi [7]: < 5.30; pKi (CDK7/Cyclin H/MNAT1): < 5.30 |
| 54% | 82 | 6.00 | > 10 | Cc1ccccc1Nc1ncc2c(n1)CCCC2 | pKi (CDK2/Cyclin A2): 5.39; pKi [5]: < 5.30; pKi [6]: < 5.30; pKi (CDK6/cyclin D3): < 5.30; pKi (CDK9/cyclin T1): < 5.30; pKi [7]: < 5.30; pKi (CDK7/Cyclin H/MNAT1): < 5.30 |
|  |  | 6.06 | 9.83 | c1ccc(Nc2ncc3c(n2)CCCC3)cc1 | pIC50 [3]: 5.75; GI50 (MOLM-13): 5.63 µM |
